Source: ChEMBL document CHEMBL4811308, “Design, synthesis and broad spectrum antibreast cancer activity of diarylindoles via induction of apoptosis in aggressive breast cancer cells” (Bioorg Med Chem, 2021)

Key:
Type in all cases: organism-based
[1] = Acute toxicity in Swiss albino mouse assessed as triglyceride level at 50 mg/kg, po administered once and observed for 7 days (reference value: 81.12 +/- 7.75 mg/dl); conditions: in vivo, 168 h, time 7 day
[2] = Acute toxicity in Swiss albino mouse assessed as relative heart weight at 5 to 300 mg/kg, po administered once and observed for 7 days; conditions: in vivo, 168 h, dose 5-300 mg/kg, time 7 day
Summary of the method: (§1)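 Acute oral toxicity per OECD guideline 423; mice 20–25 g, 3 male + 3 female per group, acclimatized 7 days at 22 ± 5 °C, 12 h light/dark. Compound dissolved in minimal DMSO, diluted in 0.7% CMC, single oral dose of 5, 50 or 300 mg/kg; controls given vehicle only. Clinical signs checked hourly on dosing day, then daily. Samples and body weights taken on day 7.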

[3] = Acute toxicity in Swiss albino mouse assessed as relative brain weight at 5 to 300 mg/kg, po administered once and observed for 7 days; conditions: in vivo, 168 h, dose 5-300 mg/kg, time 7 day; summary of the method: as §1
[4] = Acute toxicity in Swiss albino mouse assessed as SGOT level at 50 mg/kg, po administered once and observed for 7 days (reference value: 22.94 +/- 4.04 U/L); conditions: in vivo, 168 h, time 7 day
[5] = Acute toxicity in Swiss albino mouse assessed as relative lungs weight at 5 to 300 mg/kg, po administered once and observed for 7 days; conditions: in vivo, 168 h, dose 5-300 mg/kg, time 7 day; summary of the method: as §1
[6] = Acute toxicity in Swiss albino mouse assessed as WBC level at 50 mg/kg, po administered once and observed for 7 days (reference value: 8.55 +/- 2.71 /mm3); conditions: in vivo, 168 h, time 7 day
[7] = Acute toxicity in Swiss albino mouse assessed as mortality at 5 to 300 mg/kg, po administered once and observed for 7 days; conditions: in vivo, 168 h, dose 5-300 mg/kg, time 7 day; summary of the method: as §1
[8] = Acute toxicity in Swiss albino mouse assessed as RBC level at 50 mg/kg, po administered once and observed for 7 days (reference value: 9.21 +/- 0.32 /mm3); conditions: in vivo, 168 h, time 7 day
[9] = Acute toxicity in Swiss albino mouse assessed as albumin at 300 mg/kg, po administered once and observed for 7 days (reference value: 1.62 +/- 0.09 g/dl); conditions: in vivo, 168 h, time 7 day
[10] = Acute toxicity in Swiss albino mouse assessed as relative liver weight at 5 to 300 mg/kg, po administered once and observed for 7 days; conditions: in vivo, 168 h, dose 5-300 mg/kg, time 7 day; summary of the method: as §1
[11] = Acute toxicity in Swiss albino mouse assessed as body weight at 5 mg/kg, po administered once and observed for 7 days (reference value: 22.75 +/- 0.93 gm); conditions: in vivo, 168 h, time 7 day
[12] = Acute toxicity in Swiss albino mouse assessed as cholesterol level at 5 mg/kg, po administered once and observed for 7 days (reference value: 122.05 +/- 8.12 mg/dl); conditions: in vivo, 168 h, time 7 day
[13] = Acute toxicity in Swiss albino mouse assessed as protein level at 300 mg/kg, po administered once and observed for 7 days (reference value: 2.01 +/- 0.11 mg/ml); conditions: in vivo, 168 h, time 7 day
[14] = Acute toxicity in Swiss albino mouse assessed as cholesterol level at 300 mg/kg, po administered once and observed for 7 days (reference value: 122.05 +/- 8.12 mg/dl); conditions: in vivo, 168 h, time 7 day
[15] = Acute toxicity in Swiss albino mouse assessed as cholesterol level at 50 mg/kg, po administered once and observed for 7 days (reference value: 122.05 +/- 8.12 mg/dl); conditions: in vivo, 168 h, time 7 day
[16] = Acute toxicity in Swiss albino mouse assessed as WBC level at 5 mg/kg, po administered once and observed for 7 days (reference value: 8.55 +/- 2.71 /mm3); conditions: in vivo, 168 h, time 7 day

## COc1ccc2c(c1)c(Cc1ccc(OCCN(C)C)cc1)c(-c1cc(OC)c(OC)c(OC)c1)n2Cc1ccc(OCCN(C)C)cc1
[1]
  Activity: 91.7 mg/dL
[2]
  Activity: Non-Toxic
[3]
  Activity: Non-Toxic
[4]
  Activity: 21.92 U/L
[5]
  Activity: Non-Toxic
[6]
  Activity: 4.86 thousands/mm3
[7]
  Activity: Non-Toxic
[8]
  Activity: 8.72 million/mm3
[9]
  Activity: 1.94 g/dL
[10]
  Activity: Non-Toxic
[11]
  Activity: 21.71 g
[12]
  Activity: 112.13 mg/dL
[13]
  Activity: 1.93 mg/mL
[14]
  Activity: 132.33 mg/dL
[15]
  Activity: 121.96 mg/dL
[16]
  Activity: 6.73 thousands/mm3

## COc1ccc2c(c1)c(Cc1ccc(OC(C)CN(C)C)cc1)c(-c1cc(OC)c(OC)c(OC)c1)n2Cc1ccc(OC(C)CN(C)C)cc1 (configuration not stated)
[1]
  Activity: 83.99 mg/dL
[2]
  Activity: Non-Toxic
[3]
  Activity: Non-Toxic
[4]
  Activity: 33.28 U/L
[5]
  Activity: Non-Toxic
[6]
  Activity: 7.5 thousands/mm3
[7]
  Activity: Non-Toxic
[8]
  Activity: 8.67 million/mm3
[9]
  Activity: 1.53 g/dL
[10]
  Activity: Non-Toxic
[11]
  Activity: 21.6 g
[12]
  Activity: 117.25 mg/dL
[13]
  Activity: 1.66 mg/mL
[14]
  Activity: 108.72 mg/dL
[15]
  Activity: 108.65 mg/dL
[16]
  Activity: 6.23 thousands/mm3
